Measurements as given in article PMC3475189 (Environmental science & technology, 2012).

Columns and labels:
[1] = Tissue levels of PCB 95 and OH-PCB metabolites by GC-ECD; format: in vivo, female C57Bl/6 mice; settings: for levels in adipose and brain samples: detection limits 11 to 16 ng/g tissue; for concentration at 24 h: female, C57Bl/6, mouse, brain
[2] = General toxicity; format: in vivo, female C57Bl/6 mice; settings: 0.1, 1 or 6 mg/kg b.w./day oral for 39 days, any dose level
Method in brief: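 Seven-week-old female C57Bl/6 mice, housed singly on a 12 h reverse light cycle, were acclimated 7 days. They then took the test compound in peanut butter daily at 0.1, 1.0 or 6.0 mg/kg/day for 39 days, with the amount adjusted to daily body weight; vehicle controls received peanut butter only. Body weights were recorded daily and analysed by two-way repeated measures ANOVA.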

[3] = test system: CYP3A11 mRNA; assay: Hepatic CYP3A11 mRNA level by qPCR; format: in vivo, female C57Bl/6 mice; settings: liver, high dose 6 mg/kg b.w./day, 39 days oral
[4] = test system: P450 mRNA (CYP1A2, CYP3A11, CYP2B10, CYP2S1); assay: Brain P450 mRNA levels by qPCR; format: in vivo, female C57Bl/6 mice; settings: 39 days oral
[5] = test system: CYP1A2 mRNA; assay: Hepatic CYP1A2 mRNA level by qPCR; format: in vivo, female C57Bl/6 mice; settings: liver, 39 days oral
[6] = test system: CYP2S1 mRNA; assay: Hepatic CYP2S1 mRNA level by qPCR; format: in vivo, female C57Bl/6 mice; settings: liver, all doses, 39 days oral
[7] = Enantiomeric fractions in tissues by enantioselective GC; format: in vivo, female C57Bl/6 mice
Method in brief: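 Extracts of blood, brain, liver and adipose came from mice given 0.1, 1.0 or 6.0 mg/kg/day orally in peanut butter for 39 days and sacrificed 24 h after the last dose. Enantioselective GC-ECD used Chirasil Dex, BGB-172 or ChiralDex B-DM columns: 35 to 140 °C held 420 min, then 200 °C; injector and detector 250 °C; helium 3 mL/min. EF = A1/(A1+A2), E1 being the first-eluting atropisomer; mean ± SD.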

[8] = test system: CYP2B10 mRNA; assay: Hepatic CYP2B10 mRNA level by qPCR; format: in vivo, female C57Bl/6 mice; settings: liver, low dose 0.1 mg/kg b.w./day, 39 days oral
[9] = cited from earlier work

COc1c(Cl)c(Cl)c(-c2cc(Cl)ccc2Cl)c(Cl)c1OC [4,5-95, 4,5-dimethoxy-2,2′,3,5′,6-pentachlorobiphenyl]
levels in adipose and brain samples [1]: below their respective detection limits

Oc1cc(Cl)c(-c2cc(Cl)ccc2Cl)c(Cl)c1Cl [4-95, 2,2′,3,5′,6-pentachlorobiphenyl-4-ol]
levels in adipose and brain samples [1]: below their respective detection limits | level in liver ([1]; liver, low dose treatment group): below the detection limit

Clc1ccc(Cl)c(-c2c(Cl)ccc(Cl)c2Cl)c1 [PCB 95, 2,2′,3,5′,6-pentachlorobiphenyl]
effect on final body weight, growth rate or other signs of general toxicity [2]: no effect | hepatic CYP3A11 levels compared to control [3]: no change | brain P450 mRNA levels [4]: not affected | CYP1A2 transcript levels relative to control ([5]; high dose 6 mg/kg b.w./day): not changed | induction of CYP1A2 mRNA compared to control ([5]; low dose 0.1 mg/kg b.w./day): 1.9 fold | concentration at 24 h ([1]; oral, 6 mg/kg/day): 360 ng/g | concentration at 24 h ([1]; po): 37 to 360 ng/g | increase in adipose levels of PCB 95 ([1]; low to medium dose (10-fold increase in dose)): 10 fold | hepatic CYP2S1 mRNA levels [6]: not affected | average EF value across treatment groups ([7]; adipose, EF = A1/(A1+A2)): ≈ 0.19 | enriched atropisomer ([7]; blood, brain, liver and adipose, all three treatment groups): E2-PCB 95 was enriched | average EF across treatment groups ([7]; liver and blood, EF = A1/(A1+A2)): approximately 0.10 | CYP2B10 mRNA levels compared to control [8]: no change

Oc1cc(Cl)c(Cl)c(-c2cc(Cl)ccc2Cl)c1Cl [5-95, 2,2′,3,5′,6-pentachlorobiphenyl-5-ol]
levels in adipose and brain samples [1]: below their respective detection limits | enriched atropisomer ([7]; liver, high dose treatment group): E1-5-95 was enriched | enantiomeric enrichment ([7]; liver, medium dose treatment group): no consistent enantiomeric enrichment

COc1c(Cl)cc(Cl)c(-c2cc(Cl)ccc2Cl)c1Cl [3-103, 3 Methoxy 2,2′,4,5′,6-pentachlorobiphenyl]
levels in adipose and brain samples [1]: below their respective detection limits

Oc1c(Cl)cc(-c2ccc(Cl)c(Cl)c2)c(Cl)c1Cl [4-107, 2,3,3′,4′,5-pentachlorobiphenyl-4-ol]
level in fetal brains ([9]; fetal brain after oral administration of 4-107 to pregnant Wistar rats): ~ 1 μg/g tissue | level in post-weanling rats ([9]; post-weanling rats): below detection
